B1: tRNA (parent)
chain: GUUCCGUUGGCGUAAUGGUAACGCGUCUCCCUCCUAAGGAGAAGACUGCGGGUUCGAGUCCCGUACGGAACG

Variants of: B1
Assay: yeast fitness, log relative to wild type (ln ratio); higher = fitter; tRNA-Arg(CCU), competitive growth, 37 C, 1 M NaCl
How it was run: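 In BY4742 missing the chromosomal gene, a combinatorial tRNA-Arg(CCU) variant library was maintained on a HIS3 centromeric plasmid. Selection ran ~6.5 generations (~26.5 h) in SC-HIS 1M NaCl at 37 °C, following 4 generations in SC-HIS at 30 °C, with three outputs per input and variant counts by 125 bp paired-end Illumina sequencing. Fitness is the natural log of a genotype's generations relative to the wild type's, with generations taken as inverse-variance-weighted, OD-scaled log2 output/input frequency.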

Variant | yeast fitness (ln)
AGUCCGUUGGCGUAAUGGUAACGCGUUUCCCUCCUAAGGAGACGACUGCGGGUUCGAGUCCCGUACGGAUUG [G1A U2G C27U A43C A70U C71U] | -0.167
GUUCCGUUGGCGUAAUGGUAACGCGUCUCCCUCCUAAGGAGACGACUGCGGGUUCGAGUCCCGUAAGGGGUG [A43C C66A A69G A70G C71U] | -0.159
AUUCCAUUGGCGUAAUGGUAACGCGUUUCCCUCCUAAGGAGAAGAUUGCGGGUUCGAGUCCCGUAUGGAUUG [G1A G6A C27U C46U C66U A70U C71U] | -0.478
GGUCCGUUGGCGUAAUGGUAACGCGUUUCCCUCCUAAGGAGAAGAUUGCGGGUUCGAGUCCCGUACGGAGCG [U2G C27U C46U A70G] | -0.0813
AGUCCGUUGGCGUAAUGGUAACGCGUCUCCCUCCUAAGGAGAAGACUGCGGGUUCGAGUCCCGUAUGGGAUG [G1A U2G C66U A69G C71U] | -0.254
AUUCCAUUGGCGUAAUGGUAACGCGUUUCCCUCCUAAGGAGACGAUUGCGGGUUCGAGUCCCGUACGGAAUG [G1A G6A C27U A43C C46U C71U] | -0.247
AGUCCAUUGGCGUAAUGGUAACGCGUUUCCCUCCUAAGGAGACGAUUGCGGGUUCGAGUCCCGUAUGGGGCG [G1A U2G G6A C27U A43C C46U C66U A69G A70G] | -0.34
AGUCCUUUGGCGUAAUGGUAACGCGUCUCCCUCCUAAGGAGAAGACUGCGGGUUCGAGUCCCGUAUGGAGCG [G1A U2G G6U C66U A70G] | -0.199
AUUCCUUUGGCGUAAUGGUAACGCGUUUCCCUCCUAAGGAGACGAUUGCGGGUUCGAGUCCCGUAUGGGGCG [G1A G6U C27U A43C C46U C66U A69G A70G] | -0.353
AGUCCUUUGGCGUAAUGGUAACGCGUCUCCCUCCUAAGGAGACGACUGCGGGUUCGAGUCCCGUAAGGAGCG [G1A U2G G6U A43C C66A A70G] | -0.251
AGUCCUUUGGCGUAAUGGUAACGCGUUUCCCUCCUAAGGAGACGACUGCGGGUUCGAGUCCCGUAAGGAUCG [G1A U2G G6U C27U A43C C66A A70U] | -0.212
GUUCCGUUGGCGUAAUGGUAACGCGUCUCCCUCCUAAGGAGAAGACUGCGGGUUCGAGUCCCGUAUGGAACG [C66U] | -0.017
GGUCCUUUGGCGUAAUGGUAACGCGUUUCCCUCCUAAGGAGAAGAUUGCGGGUUCGAGUCCCGUAUGGGGCG [U2G G6U C27U C46U C66U A69G A70G] | -0.277
GGUCCAUUGGCGUAAUGGUAACGCGUUUCCCUCCUAAGGAGAAGAUUGCGGGUUCGAGUCCCGUAUGGGUUG [U2G G6A C27U C46U C66U A69G A70U C71U] | -0.394
GGUCCUUUGGCGUAAUGGUAACGCGUUUCCCUCCUAAGGAGAAGAUUGCGGGUUCGAGUCCCGUAAGGAUCG [U2G G6U C27U C46U C66A A70U] | -0.0141
GUUCCUUUGGCGUAAUGGUAACGCGUUUCCCUCCUAAGGAGACGAUUGCGGGUUCGAGUCCCGUAAGGAAUG [G6U C27U A43C C46U C66A C71U] | -0.299
GGUCCAUUGGCGUAAUGGUAACGCGUUUCCCUCCUAAGGAGAAGACUGCGGGUUCGAGUCCCGUACGGGGUG [U2G G6A C27U A69G A70G C71U] | -0.245
AGUCCUUUGGCGUAAUGGUAACGCGUUUCCCUCCUAAGGAGACGAUUGCGGGUUCGAGUCCCGUAAGGAUCG [G1A U2G G6U C27U A43C C46U C66A A70U] | -0.309
AUUCCGUUGGCGUAAUGGUAACGCGUCUCCCUCCUAAGGAGAAGAUUGCGGGUUCGAGUCCCGUACGGGUCG [G1A C46U A69G A70U] | -0.0206

Variant | yeast fitness (ln)
GUUCCAUUGGCGUAAUGGUAACGCGUCUCCCUCCUAAGGAGACGAUUGCGGGUUCGAGUCCCGUACGGGAUG [G6A A43C C46U A69G C71U] | -0.171
GUUCCGUUGGCGUAAUGGUAACGCGUUUCCCUCCUAAGGAGAAGAUUGCGGGUUCGAGUCCCGUACGGAAUG [C27U C46U C71U] | -0.028
ACUCCGUUGGCGUAAUGGUAACGCGUUUCCCUCCUAAGGAGACGACUGCGGGUUCGAGUCCCGUAUGGGUUG [G1A U2C C27U A43C C66U A69G A70U C71U] | -0.397
GUUCCAUUGGCGUAAUGGUAACGCGUCUCCCUCCUAAGGAGACGAUUGCGGGUUCGAGUCCCGUAUGGAUCG [G6A A43C C46U C66U A70U] | -0.183
GGUCCGUUGGCGUAAUGGUAACGCGUCUCCCUCCUAAGGAGACGAUUGCGGGUUCGAGUCCCGUAUGGGUUG [U2G A43C C46U C66U A69G A70U C71U] | -0.413
ACUCCUUUGGCGUAAUGGUAACGCGUUUCCCUCCUAAGGAGACGACUGCGGGUUCGAGUCCCGUAAGGGGUG [G1A U2C G6U C27U A43C C66A A69G A70G C71U] | -0.272
GUUCCGUUGGCGUAAUGGUAACGCGUUUCCCUCCUAAGGAGAAGACUGCGGGUUCGAGUCCCGUACGGGACG [C27U A69G] | -0.0417
AGUCCAUUGGCGUAAUGGUAACGCGUCUCCCUCCUAAGGAGACGAUUGCGGGUUCGAGUCCCGUACGGGAUG [G1A U2G G6A A43C C46U A69G C71U] | -0.206
AGUCCAUUGGCGUAAUGGUAACGCGUUUCCCUCCUAAGGAGAAGACUGCGGGUUCGAGUCCCGUACGGAACG [G1A U2G G6A C27U] | -0.0861
GGUCCGUUGGCGUAAUGGUAACGCGUUUCCCUCCUAAGGAGAAGACUGCGGGUUCGAGUCCCGUAUGGAUUG [U2G C27U C66U A70U C71U] | -0.281
AUUCCUUUGGCGUAAUGGUAACGCGUUUCCCUCCUAAGGAGACGACUGCGGGUUCGAGUCCCGUAAGGAUUG [G1A G6U C27U A43C C66A A70U C71U] | -0.608
GGUCCGUUGGCGUAAUGGUAACGCGUCUCCCUCCUAAGGAGAAGAUUGCGGGUUCGAGUCCCGUAAGGGUUG [U2G C46U C66A A69G A70U C71U] | -0.34
GCUCCUUUGGCGUAAUGGUAACGCGUCUCCCUCCUAAGGAGAAGACUGCGGGUUCGAGUCCCGUAAGGAAUG [U2C G6U C66A C71U] | -0.294
GUUCCUUUGGCGUAAUGGUAACGCGUCUCCCUCCUAAGGAGACGAUUGCGGGUUCGAGUCCCGUACGGAUCG [G6U A43C C46U A70U] | -0.173
GCUCCUUUGGCGUAAUGGUAACGCGUCUCCCUCCUAAGGAGAAGAUUGCGGGUUCGAGUCCCGUAUGGAACG [U2C G6U C46U C66U] | -0.12
GGUCCGUUGGCGUAAUGGUAACGCGUUUCCCUCCUAAGGAGAAGACUGCGGGUUCGAGUCCCGUAUGGAAUG [U2G C27U C66U C71U] | -0.194
GCUCCGUUGGCGUAAUGGUAACGCGUCUCCCUCCUAAGGAGAAGAUUGCGGGUUCGAGUCCCGUACGGGAUG [U2C C46U A69G C71U] | -0.131
GGUCCUUUGGCGUAAUGGUAACGCGUUUCCCUCCUAAGGAGAAGAUUGCGGGUUCGAGUCCCGUAUGGAGUG [U2G G6U C27U C46U C66U A70G C71U] | -0.261
GCUCCAUUGGCGUAAUGGUAACGCGUUUCCCUCCUAAGGAGAAGACUGCGGGUUCGAGUCCCGUACGGGGUG [U2C G6A C27U A69G A70G C71U] | -0.216
